Measurements from PubChem BioAssay.
Inconclusive results are not listed.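 How the source made its calls, unless noted: active means viability at or below 27.92% in each of two runs, the all-compound median minus 4 SD; inconclusive means no clear call, values can overlap the other calls; inactive means the rest.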

Columns and labels:
[1] = S. cerevisiae growth inhibition in permissive medium (OD615), pilot counter-assay for S. cerevisiae lifespan shortening project, permissive growth control (AID 705;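 active means growth inhibition above 25% in both replicates, a cutoff set 3 SD above the mean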); conditions: OD615, 24 h, at 10 µM, active compounds read high
How it was run: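 Test system: Saccharomyces cerevisiae strain carrying genetically modified DeaD replicative-lifespan system; buffer or medium: SC raffinose/galactose permissive medium; dosing: one dose 10 µM, DMSO 0.25% final; times: 24 h exposure, 30 °C; measured by: OD at 615 nm; read-out basis: growth inhibition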

[2] = S. cerevisiae growth inhibition in restrictive medium, OD615, pilot screen, restrictive growth control, yeast lifespan reduction project (AID 706;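 active means growth inhibition above a set limit, 3 SD over mean compound inhibition, in both replicates, cut at about 43% in these data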;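 further: modified DeaD lifespan yeast strain shifted to restrictive glucose medium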); conditions: OD615, 48 h, at 10 µM, active compounds read high
How it was run: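 material = engineered S. cerevisiae DeaD strain | buffer or medium = glucose-based CSMM-D restrictive medium | dosing = one concentration, 10 µM final, 0.25% DMSO | schedule = 4 h pre-growth plus 48 h compound exposure, 30 °C | detection = OD615 absorbance reading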

[3] = doxorubicin toxicity protection in MRP-1 cells – H69AR cells, CellTiter-Glo, duplicate, MRP-1 activator project, pilot screen (AID 807;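 active means viability increase at or above a cutoff of the median across tested compounds plus 3 SD, cut at about 8.5% in these data, passing the limit was not always enough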;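 further: compound pretreatment 18-22 h then 72 h combined with doxorubicin; 0% = doxorubicin alone and 100% = vehicle without doxorubicin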); conditions: H69AR viability with doxorubicin, CellTiter-Glo luminescence; at 10 µM; active compounds read high
[4] = viability of HCT116 without oncogenic beta-catenin – human colon tumor cells, pilot screen (AID 823;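 active means cell viability at or below a set limit in both duplicate runs, the limit being the all-compound median minus 4 SD, cut at about 23% in these data, passing the limit was not always enough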;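 further: 0% = wells killed by 20 µM Hyamine and 100% = untreated DMSO cell wells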); conditions: HCT116 beta-catenin knockout viability, CellTiter-Glo, 60 h; at 10 µM; active compounds read low
[5] = viability of PTEN-null HCT116 cells – cell-based, HCT116 clonal line, CellTiter-Glo, pilot screen (AID 824); conditions: HCT116 PTEN-deleted viability, 60 h, at 10 µM, active compounds read low;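 further: 0% = 20 µM Hyamine control and 100% = vehicle cell control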
[6] = RAM pathway blockade in budding yeast – dse1pr::URA3 reporter, 5-FOA selection, pilot screen (AID 869;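 active means inhibition over a set limit, the all-compound mean plus 3 SD, in both replicate runs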;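 further: 0% = DMSO wells with no growth and 100% = 10 µM 1-NA-PP1 with full growth; RAM network block rescues cells from 5-FOA so hits raise OD615 growth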); conditions: S. cerevisiae dse1pr::URA3 5-FOA growth, OD615, 2 d; at 10 µM; active compounds read high; strain carries analog-sensitive mutant Cbk1 kinase
[7] = RAM signaling pathway blockade in yeast – S. cerevisiae, Pdr1DBD-CYC8 efflux-inhibited sensitized strain, primary screen (AID 1298;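 active means RAM network inhibition above 8.4% in each of two replicates, 3 SD over the compound average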;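 further: 0% = DMSO untreated cells without growth and 100% = 10 µM 1-NA-PP1 full growth; higher means more yeast growth rescued from 5-FOA killing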); conditions: S. cerevisiae cbk1-as DSE1-URA3 strain, 5-FOA growth OD615, 2 d; at 50 µM; active compounds read high

CCC1CCCCN1Cc1ccc(OC)c(OC)c1 (stereo not drawn)
inactive: growth inhibition [1] -7.04% | growth inhibition [2] -8.04% | viability increase [3] -2.09% | viability [4] 87.8% | viability [5] 96.9% | inhibition [6] 2.01% | RAM network inhibition [7] -1.61%

COc1ccc(NC(=O)C2CCCN(S(=O)(=O)c3cccc4cccnc34)C2)cc1 (stereo not drawn)
inactive: growth inhibition [1] -12.6% | growth inhibition [2] 4.72% | viability increase [3] -0.46% | viability [4] 88.2% | viability [5] 85.5% | inhibition [6] 2.36% | RAM network inhibition [7] 6.27%

O=C1CC(c2ccc(Cl)c(Cl)c2)CC(O)=C1C=NCCN1CCNCC1 (stereo not drawn)
inactive: growth inhibition [1] -11.8% | growth inhibition [2] -7.73% | viability increase [3] -1.07% | viability [4] 90.4% | viability [5] 96.6% | inhibition [6] 0.46% | RAM network inhibition [7] -1.78%

Cc1ccc(-n2ncc3c(=O)n(CC(=O)NCc4ccco4)cnc32)cc1C
inactive: growth inhibition [1] -5.52% | growth inhibition [2] -6.3% | viability increase [3] -5.18% | viability [4] 74.4% | viability [5] 56.4% | inhibition [6] 2.71% | RAM network inhibition [7] 1.9%

C=C(C)Cn1c(C(C)NC(=O)CCC)nc2ccccc21 (stereo not drawn)
inactive: growth inhibition [1] -26.1% | growth inhibition [2] -7.25% | viability increase [3] -3.54% | viability [4] 83.9% | viability [5] 86.7% | inhibition [6] 1.8% | RAM network inhibition [7] 0.47%

COc1ccc(-c2[nH]c(-c3ccc(F)cc3)nc2SCC(=O)NCc2ccco2)cc1OC
inactive: growth inhibition [1] -4.83% | growth inhibition [2] 12.4% | viability increase [3] -2.49% | viability [4] 96.9% | viability [5] 92.9% | inhibition [6] 0.93% | RAM network inhibition [7] 4.24%

COc1ccc(N2CCN(S(=O)(=O)c3ccc(OC)cc3)CC2)cc1
inactive: growth inhibition [1] -4.01% | growth inhibition [2] 3.09% | viability increase [3] -5.5% | viability [4] 99.3% | viability [5] 106% | inhibition [6] 0.885% | RAM network inhibition [7] 3.84%

Cc1cc(C(=O)Nc2cccnc2)on1
inactive: growth inhibition [1] -5.72% | growth inhibition [2] -5.71% | viability increase [3] -1.86% | viability [4] 103% | viability [5] 93.4% | inhibition [6] 0.355% | RAM network inhibition [7] 2.08%

Cc1cc(N2CCOCC2)c2c(N)c(Br)cc(C)c2n1
inactive: growth inhibition [1] -14% | growth inhibition [2] -15.8% | viability increase [3] -5.84% | viability [4] 80.1% | viability [5] 76.4% | inhibition [6] 1.16% | RAM network inhibition [7] 3.17%

Cc1ccc(C2=[N+]([O-])C3(CCCCC/C3=N\O)N(O)C2(C)C)o1 (stereo not drawn)
inactive: growth inhibition [1] -1.35% | growth inhibition [2] -2.15% | viability increase [3] -1.16% | viability [4] 99% | viability [5] 93.7% | inhibition [6] -0.505% | RAM network inhibition [7] 1.01%

COc1cccc(C(c2sc3ncnn3c2O)N2CCN(C(=O)c3ccco3)CC2)c1 (stereo not drawn)
inactive: growth inhibition [1] -11.1% | growth inhibition [2] -5.93% | viability increase [3] 0.76% | viability [4] 104% | viability [5] 101% | inhibition [6] 0.91% | RAM network inhibition [7] 2.1%

Cc1cc(Oc2ccccc2)nc2ccc(O)cc12
inactive: growth inhibition [1] -1.63% | growth inhibition [2] 3.26% | viability increase [3] -5.89% | viability [4] 89.9% | viability [5] 80.2% | inhibition [6] 1.14% | RAM network inhibition [7] -0.04%

COc1ccc2oc(-c3ccccc3)c(C(N)=O)c2c1
inactive: growth inhibition [1] 2.25% | growth inhibition [2] 11.4% | viability increase [3] -2.49% | viability [4] 99.1% | viability [5] 97.5% | inhibition [6] 0.53% | RAM network inhibition [7] 1.82%

Cc1cc(C)c(NC(=O)c2ccc(S(=O)(=O)N3CCOCC3)cc2)c(C)c1
inactive: growth inhibition [1] -9.41% | growth inhibition [2] -8.03% | viability increase [3] -2.1% | viability [4] 101% | viability [5] 98.1% | inhibition [6] 0.57% | RAM network inhibition [7] 0.69%

Cn1cccc1Cc1nnc(SCC(=O)NCc2ccccc2)n1-c1ccc(F)cc1
inactive: growth inhibition [1] -3.32% | growth inhibition [2] 0.42% | viability increase [3] -3.08% | viability [4] 90.8% | viability [5] 89.8% | inhibition [6] 2.85% | RAM network inhibition [7] 2.8%

Cc1oc2c(O)c(O)ccc2c(=O)c1-c1ccccc1
inactive: growth inhibition [1] -4.7% | growth inhibition [2] 1.24% | viability increase [3] 3.12% | viability [4] 95.1% | viability [5] 90.3% | inhibition [6] -0.32% | RAM network inhibition [7] -0.2%

CN1CCN(CCCNC(=O)c2ccc(CS(=O)(=O)c3ccc(Br)cc3)o2)CC1
inactive: growth inhibition [1] -7.34% | growth inhibition [2] -12.5% | viability increase [3] -1.18% | viability [4] 95.3% | viability [5] 90.8% | inhibition [6] 1.38% | RAM network inhibition [7] -0.99%

CCOC(=O)N1CCN(C(=O)C2CCN(C(=O)c3cc4sccc4n3CC)CC2)CC1
inactive: growth inhibition [1] -16.3% | growth inhibition [2] -18.7% | viability increase [3] -3.05% | viability [4] 91.7% | viability [5] 98.9% | inhibition [6] 0.825% | RAM network inhibition [7] 3.06%

O=C1CCCC(O)=C1C1C2=C(CCCC2=O)Oc2ccccc21 (stereo not drawn)
inactive: growth inhibition [1] -12.6% | growth inhibition [2] -10.5% | viability increase [3] -5.35% | viability [4] 91.6% | viability [5] 90.1% | inhibition [6] 2.33% | RAM network inhibition [7] 3.55%

Cc1c(NS(=O)(=O)c2ccccc2)cc(Cl)c(O)c1C
inactive: growth inhibition [1] -9.11% | growth inhibition [2] -4.86% | viability increase [3] -5.19% | viability [4] 90.9% | viability [5] 93.5% | inhibition [6] 0.695% | RAM network inhibition [7] 6.75%

CN1CCc2c(sc3c2C(=O)NC(c2ccc(-c4cccc(Cl)c4)o2)N3)C1 (stereo not drawn)
inactive: growth inhibition [1] 5% | growth inhibition [2] 3.19% | viability increase [3] -1.49% | viability [4] 97.6% | viability [5] 87.7% | inhibition [6] 1.89% | RAM network inhibition [7] 2.2%

CC1CCN(C(C(=O)Nc2ccc3c(c2)OCO3)c2ccccc2)CC1 (stereo not drawn)
inactive: growth inhibition [1] 3.37% | growth inhibition [2] 10.4% | viability increase [3] -2.94% | viability [4] 83.8% | viability [5] 78.7% | inhibition [6] 2.49% | RAM network inhibition [7] 4.49%

CCSc1nnc2c(n1)OC1(CCCC1)Nc1ccccc1-2
inactive: growth inhibition [1] -13.8% | growth inhibition [2] -3.69% | viability increase [3] -0.51% | viability [4] 97.3% | viability [5] 93.5% | inhibition [6] 1.45% | RAM network inhibition [7] 5.92%

O=C(CCCOc1ccc(Cl)cc1)N1CCCCC1
inactive: growth inhibition [1] -13.2% | growth inhibition [2] -11.9% | viability increase [3] 3.35% | viability [4] 96.1% | viability [5] 96.8% | inhibition [6] 0.44% | RAM network inhibition [7] -0.78%
